Assay results taken from ChEMBL document CHEMBL1153806, “Preclinical efficacy of a carboxylesterase 2-activated prodrug of doxazolidine” (J Med Chem, 2009).
Calls of active or inactive are those of the source. No cut-off for these calls is given here.

How the values were obtained:
Mus musculus [1] = assay: Toxicity in NOD/SCID mouse xenografted with human HepG2 cells expressing CES2 gene assessed as occurrence of diarrhea at 3 mg/kg, iv administered on day 7, 14 and 21 after tumor implantation; assay type: organism-based; design: dose 3 mg/kg, route intravenous; conditions: in vivo
Mus musculus [2] = assay: Toxicity in athymic nude mouse xenografted with human NCI-H1435 cells expressing CES2 gene assessed as occurrence of fatty liver administered with six iv injection of 2.5 mg/kg by hematoxylin/eosin staining-based microscopy; assay type: organism-based; design: dose 2.5 mg/kg, route intravenous; conditions: in vivo
Summary of the method: (§1)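 Hearts and livers taken from the H1435 nude-mouse study (six i.v. injections) after CO₂/cervical dislocation. Fixed in 10% formalin for 24 h, paraffin-embedded, and cut at 4 µm. Slides deparaffinized in xylene and ethanol, stained with Mayer's hematoxylin for 2 min, blued in 1% ammonium hydroxide, and counterstained with eosin for 30 s. Examined by light microscopy.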

Mus musculus [3] = assay: Toxicity in athymic nude mouse xenografted with human NCI-H1435 cells expressing CES2 gene assessed as vacuolar damage in ileum administered with six iv injection of 2.5 mg/kg by hematoxylin/eosin staining-based microscopy; assay type: organism-based; design: dose 2.5 mg/kg, route intravenous; conditions: in vivo
Summary of the method: (§2)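 Kidney and ileum taken from the H1435 nude-mouse study (six i.v. injections). Formalin-fixed for 24 h, paraffin-embedded, and cut into 4 µm sections. Sections deparaffinized in xylene, rehydrated through an ethanol series, stained in Harris hematoxylin for 50 s with eosin, then dehydrated and mounted. Morphology assessed by microscopy.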

Mus musculus [4] = assay: Toxicity in athymic nude mouse xenografted with human NCI-H1435 cells expressing CES2 gene assessed as occurrence of cardiomyocyte necrosis administered with six iv injection of 2.5 mg/kg by hematoxylin/eosin staining-based microscopy; assay type: organism-based; design: dose 2.5 mg/kg, route intravenous; conditions: in vivo; summary of the method: as §1
Mus musculus [5] = assay: Toxicity in athymic nude mouse xenografted with human NCI-H1435 cells expressing CES2 gene assessed as appearance of fibrotic damage in heart tissue administered with six iv injection of 2.5 mg/kg by hematoxylin/eosin staining-based microscopy; assay type: organism-based; design: dose 2.5 mg/kg, route intravenous; conditions: in vivo; summary of the method: as §1
NCI-H1435 [6] = assay: Antitumor activity against human NCI-H1435 cells expressing CES2 gene xenografted in pentyl PABC-doxazolidine-pretreated athymic nude mouse assessed as inhibition of tumor growth at 2.5 mg/kg, iv administered on day 63 after tumor implantation; assay type: functional, organism-based; design: dose 2.5 mg/kg
Summary of the method: (§3)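 Athymic nude females, 4–6 weeks old, given ~2 × 10⁶ H1435 cells s.c. in the left flank on day 0; 10 mice/group. I.v. tail-vein doses (Dox-equivalent mg/kg) in 5% DMSO/95% D5W on days 7, 14 and 21, with all groups retreated on days 56, 63 and 70; vehicle controls. Caliper volume π × short² × long/6. Cube roots analysed with day-7 size as baseline covariate, by period.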

[7] = Toxicity in NOD/SCID mouse xenografted with human HepG2 cells expressing CES2 gene assessed as mortality rate at 3 mg/kg, iv administered on day 7, 14 and 21 after tumor implantation; assay type: organism-based; design: dose 3 mg/kg, route intravenous; conditions: in vivo, read-out: Activity
Summary of the method: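 Female NOD/SCID mice, 4–6 weeks old, 10 per group. About 1.5 × 10⁷ N-Hep G2 cells were injected s.c. into the left flank. Tail-vein i.v. dosing (mg/kg Dox-equivalent weight) was given on days 7, 14 and 21. Vehicle was 5% DMSO/95% D5W, and controls received vehicle only. Body weight was measured weekly over the first 5 weeks. Survival was followed to study end.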

Mus musculus [8] = assay: Toxicity in athymic nude mouse xenografted with human NCI-H1435 cells expressing CES2 gene assessed as inflammatory cell infiltration in ileum administered with six iv injection of 2.5 mg/kg by hematoxylin/eosin staining-based microscopy; assay type: organism-based; design: dose 2.5 mg/kg, route intravenous; conditions: in vivo; summary of the method: as §2
NCI-H1435 [9] = assay: Antitumor activity against human NCI-H1435 cells expressing CES2 gene xenografted in athymic nude mouse assessed as reduction in tumor size at 2.5 mg/kg, iv administered on day 7, 14 and 21 after tumor implantation; assay type: functional, organism-based; design: dose 2.5 mg/kg; summary of the method: as §3
NCI-H1435 [10] = assay: Antitumor activity against human NCI-H1435 cells expressing CES2 gene xenografted in pentyl PABC-doxazolidine-pretreated athymic nude mouse assessed as inhibition of tumor growth at 2.5 mg/kg, iv administered on day 56 after tumor implantation; assay type: functional, organism-based; design: dose 2.5 mg/kg; summary of the method: as §3
Mus musculus [11] = assay: Toxicity in athymic nude mouse xenografted with human NCI-H1435 cells expressing CES2 gene assessed as myofibril disorganization and vacuolization of heart tissue administered with six iv injection of 2.5 mg/kg by hematoxylin/eosin staining-based microscopy; assay type: organism-based; design: dose 2.5 mg/kg, route intravenous; conditions: in vivo; summary of the method: as §1
NCI-H1435 [12] = assay: Antitumor activity against human NCI-H1435 cells expressing CES2 gene xenografted in athymic nude mouse assessed as slowing of tumor growth at 2.5 mg/kg, iv administered as three weekly infusion from day 21 to 56 after tumor implantation; assay type: functional, organism-based; design: dose 2.5 mg/kg; summary of the method: as §3
HepG2 = assay: Antitumor activity against human HepG2 cells expressing CES2 gene xenografted in NOD/SCID mouse assessed as inhibition of tumor growth at 4 to 5 mg/kg, iv administered on day 7, 14 and 21 after tumor implantation; assay type: functional, organism-based
Summary of the method: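 NOD/SCID females, 4–6 weeks old, each given ~1.5 × 10⁷ N-Hep G2 cells s.c. in the left flank; 10 mice/group. Dosed i.v. by tail vein on days 7, 14 and 21, in mg/kg Dox-equivalent, from DMSO diluted into D5W (5% DMSO/95% D5W), 100 µL/mouse. Vehicle-only controls. The 3 mg/kg group was redosed at 5 mg/kg on days 45 and 52. Tumor volume (π × short diameter² × long diameter/6) measured weekly.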

Mus musculus [13] = assay: Toxicity in athymic nude mouse xenografted with human NCI-H1435 cells expressing CES2 gene assessed as vacuolar degeneration of kidney tissue administered with six iv injection of 2.5 mg/kg by hematoxylin/eosin staining-based microscopy; assay type: organism-based; design: dose 2.5 mg/kg, route intravenous; conditions: in vivo; summary of the method: as §2
NCI-H1435 [14] = assay: Antitumor activity against human NCI-H1435 cells expressing CES2 gene xenografted in pentyl PABC-doxazolidine-pretreated athymic nude mouse assessed as inhibition of tumor growth at 2.5 mg/kg, iv administered on day 70 after tumor implantation; assay type: functional, organism-based; design: dose 2.5 mg/kg; summary of the method: as §3
Mus musculus [15] = assay: Toxicity in athymic nude mouse xenografted with human NCI-H1435 cells expressing CES2 gene at 3 to 4 mg/kg, iv administered on day 7, 14 and 21 after tumor implantation; assay type: organism-based; design: dose 3-4 mg/kg, route intravenous; conditions: in vivo
Mus musculus [16] = assay: Toxicity in athymic nude mouse xenografted with human NCI-H1435 cells expressing CES2 gene assessed as uniformity in punktate staining pattern of hepatocytes administered with six iv injection of 2.5 mg/kg by hematoxylin/eosin staining-based microscopy; assay type: organism-based, Hepatocyte; design: dose 2.5 mg/kg, route intravenous; summary of the method: as §1
Mus musculus [17] = assay: Toxicity in athymic nude mouse xenografted with human NCI-H1435 cells expressing CES2 gene assessed as occurrence of diarrhea at 3 to 4 mg/kg, iv administered on day 7, 14 and 21 after tumor implantation; assay type: organism-based; design: dose 3-4 mg/kg, route intravenous; conditions: in vivo
NCI-H1435 [18] = assay: Antitumor activity against human NCI-H1435 cells expressing CES2 gene xenografted in athymic nude mouse assessed as inhibition of tumor growth at 2.5 mg/kg, iv administered on day 7, 14 and 21 after tumor implantation; assay type: functional, organism-based; design: dose 2.5 mg/kg; summary of the method: as §3
Mus musculus [19] = assay: Toxicity in athymic nude mouse xenografted with human NCI-H1435 cells expressing CES2 gene assessed as lipid […] in hepatocytes administered with six iv injection of 3 to 4 mg/kg by hematoxylin/eosin staining-based microscopy; assay type: organism-based, Hepatocyte; design: dose 3-4 mg/kg, route intravenous
Summary of the method: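 Female athymic nude mice, 4–6 weeks old, 10 per group. About 2 × 10⁶ H1435 cells were implanted s.c. into the left flank. I.v. tail-vein doses (Dox-equivalent) were given on days 7, 14, 21, 56, 63 and 70 in 5% DMSO/95% D5W. At sacrifice, organs were fixed in 10% formalin for 24 h and paraffin-embedded. Sections were cut at 4 µm and stained with hematoxylin/eosin for microscopy.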

Compound	Activity (Mus musculus [1])	Activity (Mus musculus [2])	Activity (Mus musculus [3])	Activity (Mus musculus [4])	Activity (Mus musculus [5])	inhibition (NCI-H1435 [6])	mortality [7] [%]	Activity (Mus musculus [8])	Activity (NCI-H1435 [9])	inhibition (NCI-H1435 [10])	Activity (Mus musculus [11])	Activity (NCI-H1435 [12])	inhibition (HepG2)	Activity (Mus musculus [13])	inhibition (NCI-H1435 [14])	Activity (Mus musculus [15])	Activity (Mus musculus [16])	Activity (Mus musculus [17])	inhibition (NCI-H1435 [18])	Activity (Mus musculus [19])
COc1cccc2c1C(=O)c1c(O)c3c(c(O)c1C2=O)C[C@@](O)(C(=O)CO)C[C@@H]3O[C@H]1C[C@H](N)[C@H](O)[C@H](C)O1 [DOXORUBICIN]	Non-toxic	Non-toxic	Non-toxic	Toxic	Toxic	inactive	70	Non-toxic	Active	inactive	Toxic	Active	Active	Toxic	inactive	Non-toxic	Non-toxic	Non-toxic	Active	Toxic
COc1cccc2c1C(=O)c1c(O)c3c(c(O)c1C2=O)C[C@@](O)(C(=O)CO)C[C@@H]3O[C@H]1C[C@@H]2NCO[C@@H]2[C@H](C)O1 [DOXAZOLIDINE]	–	–	–	–	–	–	–	–	–	–	–	–	–	–	–	–	–	–	–	Toxic
